Test system: FKBP12^F36V-PTPN2 H1975 cells
Assay: Cell viability by CellTiter-Glo, FKBP12F36V-PTPN2 H1975
Type: cell-based
Settings: read-out: IC50, cell viability; 6 days
Procedure, shortened: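 H1975 cells lentivirally transduced to express Flag-FKBP12F36V-PTPN2 (TC45 short isoform) were seeded at 3000 cells/well in full medium for 24 h. They were then treated with test compound at a range of concentrations under serum-free conditions for 4 or 6 days. Viability was measured by CellTiter-Glo luminescence and normalised to DMSO controls. Three replicates, mean and SD.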

IC50: 2110 nM
Structure (SMILES): CN(C)C/C=C/C(=O)Nc1cc2c(Nc3ccc(F)c(Cl)c3)ncnc2cc1O[C@H]1CCOC1 [afatinib]
